The values that follow come from ChEMBL document CHEMBL1149252, “Synthesis and structure-activity relationships of 4-alkynyloxy phenyl sulfanyl, sulfinyl, and sulfonyl alkyl hydroxamates as tumor necrosis factor-alpha converting enzyme and matrix metalloproteinase inhibitors” (J Med Chem, 2004).

The target of one assay is Collagenase 3 (Homo sapiens, UniProt P45452). Briefly: Inhibition of MMP13 at 10 uM. Put shortly:
(§1)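 Cell-free assay on isolated enzyme (MMP-1, MMP-9, MMP-13 or TACE). Percent inhibition was read at a single 10 μM inhibitor concentration, with samples run in triplicate and the mean reported. Full dose-response curves were generated only where inhibition at 10 μM reached 60%.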

Another assay concerns THP-1. Briefly: Inhibition of LPS-stimulated TNFalpha production in human THP1 cells at 3 uM by ELISA. It is filed as functional.
The target in the next assay is Interstitial collagenase (Homo sapiens, UniProt P03956). Briefly: Inhibition of MMP1 at 10 uM. Put shortly: as §1
For assay [1], the target named is Matrix metalloproteinase-9 (Homo sapiens, UniProt P14780). Briefly: Inhibition of MMP9 at 10 uM. In a few lines: as §1
The subject of assay [2] is Mus musculus. Briefly: Inhibition of LPS-stimulated TNFalpha production in mouse model at 100 mg/kg, po at 12 hrs. It is filed as functional.
For assay [3], the system named is Mus musculus. Briefly: Inhibition of LPS-stimulated TNFalpha production in mouse model at 100 mg/kg, po at 1 hrs. It is filed as functional. In a few lines: (§2)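 Mice received the compound orally. LPS was injected 30 min after dosing. Blood was drawn 1 h after LPS, and serum TNF-α was measured by ELISA. Results are expressed as % inhibition of LPS-induced TNF-α.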

Assay [4] has as its system Mus musculus. Briefly: Inhibition of LPS-stimulated TNFalpha production in mouse model at 10 mg/kg, po. Type of assay: functional, organism-based. Further details: dose 10 mg/kg. In a few lines: as §2
The target in assay [5] is T1, Disintegrin and metalloproteinase domain-containing protein 17 (Homo sapiens, UniProt P78536). Briefly: Inhibition of TACE at 10 uM. Put shortly: as §1
Assay [6] concerns the target T1, Disintegrin and metalloproteinase domain-containing protein 17.
The test system of assay [7] is Mus musculus. Briefly: Inhibition of LPS-stimulated TNFalpha production in mouse model at 10 mg/kg, po at 1 hrs. It is filed as functional. In a few lines: as §2
Assay [8] relates to Mus musculus. Briefly: Inhibition of LPS-stimulated TNFalpha production in mouse model at 10 mg/kg, po at 12 hrs. Type of assay: functional, organism-based. More on the design: dose 10 mg/kg.

Activity calls are given as the source filed them. The calls are words filed in the database; no cut-off is given here.

Sequence of Interstitial collagenase (P03956 whole entry): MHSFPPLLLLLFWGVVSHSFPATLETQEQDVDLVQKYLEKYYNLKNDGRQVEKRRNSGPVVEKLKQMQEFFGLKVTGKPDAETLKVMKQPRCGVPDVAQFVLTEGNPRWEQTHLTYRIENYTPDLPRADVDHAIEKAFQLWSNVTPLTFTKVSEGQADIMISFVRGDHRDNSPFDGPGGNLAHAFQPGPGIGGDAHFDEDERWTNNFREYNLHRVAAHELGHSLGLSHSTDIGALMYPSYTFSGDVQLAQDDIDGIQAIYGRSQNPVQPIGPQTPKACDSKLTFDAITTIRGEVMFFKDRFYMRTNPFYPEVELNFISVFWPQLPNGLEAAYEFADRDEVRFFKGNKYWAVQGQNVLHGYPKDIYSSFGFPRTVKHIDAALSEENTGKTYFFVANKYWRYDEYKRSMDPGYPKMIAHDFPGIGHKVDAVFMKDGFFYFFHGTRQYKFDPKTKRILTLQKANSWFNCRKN
T1 sequence (P78536 whole entry, the tested form may be a part): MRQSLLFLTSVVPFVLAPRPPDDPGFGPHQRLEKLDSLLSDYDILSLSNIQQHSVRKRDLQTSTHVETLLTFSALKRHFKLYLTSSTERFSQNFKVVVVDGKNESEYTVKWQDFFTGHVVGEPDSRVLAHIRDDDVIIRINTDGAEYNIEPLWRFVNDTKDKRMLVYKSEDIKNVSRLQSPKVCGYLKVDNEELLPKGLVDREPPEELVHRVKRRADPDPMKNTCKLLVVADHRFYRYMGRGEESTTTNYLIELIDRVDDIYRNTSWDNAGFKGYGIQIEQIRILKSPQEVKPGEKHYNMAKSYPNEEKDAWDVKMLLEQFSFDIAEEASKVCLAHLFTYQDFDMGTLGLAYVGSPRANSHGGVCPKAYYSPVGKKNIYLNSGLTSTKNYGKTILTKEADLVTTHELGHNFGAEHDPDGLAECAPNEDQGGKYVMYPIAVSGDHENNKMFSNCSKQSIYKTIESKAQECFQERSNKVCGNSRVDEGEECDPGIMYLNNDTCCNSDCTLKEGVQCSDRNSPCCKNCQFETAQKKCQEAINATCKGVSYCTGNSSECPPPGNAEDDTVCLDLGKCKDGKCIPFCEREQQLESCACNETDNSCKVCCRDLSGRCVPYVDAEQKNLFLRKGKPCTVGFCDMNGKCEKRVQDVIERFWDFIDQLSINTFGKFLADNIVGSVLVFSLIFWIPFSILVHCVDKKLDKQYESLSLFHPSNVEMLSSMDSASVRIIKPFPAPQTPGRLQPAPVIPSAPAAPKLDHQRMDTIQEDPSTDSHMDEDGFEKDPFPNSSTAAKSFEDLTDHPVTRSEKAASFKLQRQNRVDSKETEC
Sequence of Matrix metalloproteinase-9 (P14780 whole entry): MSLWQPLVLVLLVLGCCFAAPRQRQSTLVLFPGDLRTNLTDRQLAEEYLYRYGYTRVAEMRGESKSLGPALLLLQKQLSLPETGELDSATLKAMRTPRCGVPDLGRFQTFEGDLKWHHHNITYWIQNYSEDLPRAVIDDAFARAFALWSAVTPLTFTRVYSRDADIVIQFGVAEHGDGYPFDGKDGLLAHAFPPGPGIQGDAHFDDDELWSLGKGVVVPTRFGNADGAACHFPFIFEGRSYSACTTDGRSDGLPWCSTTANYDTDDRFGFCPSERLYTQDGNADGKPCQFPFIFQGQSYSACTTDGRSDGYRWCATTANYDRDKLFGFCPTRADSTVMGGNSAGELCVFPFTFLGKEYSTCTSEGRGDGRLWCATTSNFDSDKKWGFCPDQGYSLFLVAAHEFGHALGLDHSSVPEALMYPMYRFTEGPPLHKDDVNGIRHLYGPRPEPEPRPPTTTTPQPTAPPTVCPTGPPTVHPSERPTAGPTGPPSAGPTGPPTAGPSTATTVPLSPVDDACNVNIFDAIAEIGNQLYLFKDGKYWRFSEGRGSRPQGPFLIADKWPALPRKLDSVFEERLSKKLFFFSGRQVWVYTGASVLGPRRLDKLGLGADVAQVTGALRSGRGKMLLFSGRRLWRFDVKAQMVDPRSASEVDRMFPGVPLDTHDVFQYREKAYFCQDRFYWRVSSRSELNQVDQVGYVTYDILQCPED

`O=C(NO)C1(S(=O)(=O)c2ccc(OCC#CCN3CCOCC3)cc2)CCN(Cc2ccc(Br)cc2)CC1`: the inhibition against Collagenase 3 turned out to be 63%; on Interstitial collagenase, 16%; in [1], 20%. Besides, in the assay on THP-1, testing at 3 µM gave an inhibition of 0%.
For `CC#CCOc1ccc(S(=O)(=O)C2(C(=O)NO)CCN(Cc3ccc(OC)cc3)CC2)cc1`, the inhibition in vivo at 100 mg/kg in the assay on Mus musculus [2] is 24%; in the assay on Mus musculus [3], 91%. Also, the outcome in the assay on Mus musculus [4] was inactive.
With `CC#CCOc1ccc(SC2(C(=O)OCC)CCN(C(=O)OC(C)(C)C)CC2)cc1`, the inhibition against Collagenase 3 is 32%; in [5], 67%; at Interstitial collagenase it was 26%; in assay [1], 21%. Also, the inhibition at 3 µM in the assay on THP-1 turned out to be 0%.
As for `CCCCCC#CCOc1ccc(S(=O)(=O)C2(C(=O)NO)CCN(Cc3ccc(Br)cc3)CC2)cc1`, the inhibition against Collagenase 3 is 60%; on Interstitial collagenase, 33%; in assay [1], 59%. The compound also came in with an inhibition at 3 µM in the assay on THP-1 of 0%.
In assay [6], `CC#CCOc1ccc(S(=O)(=O)C2(C(=O)NO)CCN(CC)CC2)cc1` had an IC50 of 80 nM. In the assay with THP-1, this compound registered an inhibition at 3 µM of 35%. Also, the inhibition on Interstitial collagenase was 44%; in [1], 31%.
Turning to `CCC#CCOc1ccc(S(=O)(=O)C2(C(=O)NO)CCN(Cc3ccc(Br)cc3)CC2)cc1`, the inhibition on Collagenase 3 is 40%; against Interstitial collagenase, 51%; in assay [1] it was 41%. The same compound returned an inhibition at 3 µM with THP-1 of 0%.
With `CC#CCOc1ccc(S(=O)(=O)C2(C(=O)NO)CCN(Cc3ccc(Cl)cc3)CC2)cc1`, the inhibition against Collagenase 3 was found to be 56%; against Interstitial collagenase, 52%; in assay [1] it was 52%. Moreover, testing at 3 µM in the assay with THP-1 gave an inhibition of 66%. The inhibition in vivo at 100 mg/kg in the assay with Mus musculus [2] was found to be 23%; in the assay on Mus musculus [3], 61%. In addition, the outcome with Mus musculus [4] was inactive.
In turn, `CC#CCOc1ccc(SC2(C(=O)NO)CCN(C(=O)OC(C)(C)C)CC2)cc1` had an inhibition at 3 µM in the assay with THP-1 of 0%. The values for the inhibition (in [5]; against Interstitial collagenase; in assay [1]) were 38%, 24% and 25%, respectively.
With `CCCCCCC(Sc1ccc(OC)cc1)C(=O)NO` (stereo not given), the inhibition against Collagenase 3 worked out at 55%; against Interstitial collagenase, 9%; in assay [1], 67%.
With `CC#CCOc1ccc(S(=O)(=O)N2CCSC(C)(C)[C@@H]2C(=O)NO)cc1`, at 10 mg/kg the inhibition in vivo with Mus musculus [7] was 80%. Moreover, in the assay on Mus musculus [8], the outcome was inactive.

The inhibition is the share of the control response that was lost under treatment. A low value points to a weak effect. The inhibition in vivo is the change of the read-out against control, counted positive when it falls. A higher inhibition in vivo goes with a strong effect. As usually defined, the IC50 is the point on the concentration scale where inhibition reaches its midpoint. A lower IC50 goes with higher potency.
